These results are taken from ChEMBL document CHEMBL1122984, “Synthesis and beta-lactamase inhibitory properties of 2 beta-[(acyloxy)methyl]-2-methylpenam-3 alpha-carboxylic acid 1,1-dioxides” (1985).

The target of assay [1] is Carbapenem-hydrolyzing beta-lactamase KPC (Klebsiella pneumoniae) (UniProt Q9F663).
The target in assay [2] is Metallo-beta-lactamase type 2 (Bacteroides fragilis) (UniProt P25910). The assay can be described thus: Minimum protective concentration used to protect the compound against Bacteroides fragilis A-22,695 beta-lactamase catalyzed hydrolysis.
Assay [3] concerns the target Beta-lactamase (Staphylococcus aureus) (UniProt P00807). Nature of the assay: Minimum protective concentration used to protect the compound against Staphylococcus aureus A9606 beta-lactamase catalyzed hydrolysis.
Assay [4] deals with TEM beta-lactamase (Klebsiella pneumoniae). Nature of the assay: Minimum protective concentration used to protect the compound against Klebsiella pneumoniae A20634 beta-lactamase catalyzed hydrolysis.
Assay [5] concerns Staphylococcus aureus. The assay can be described thus: Compound alone was evaluated for minimum inhibitory concentration against Staphylococcus aureus A9606. The class given is functional. The method in brief: (§1)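 Agar dilution MIC: organisms deposited onto medicated agar plates with a Steers replication device.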
Assay [6] concerns Escherichia coli. The assay can be described thus: Compound alone was evaluated for minimum inhibitory concentration against Escherichia coli A20107. The assay is classed as functional. The method in brief:
as §1

The test system of assay [7] is Escherichia coli. Nature of the assay: Compound alone was evaluated for minimum inhibitory concentration against Escherichia coli A20111. The class given is functional. In outline: as §1
Assay [8] relates to Staphylococcus aureus. Nature of the assay: Compound alone was evaluated for minimum inhibitory concentration against Staphylococcus aureus A15033. The assay is classed as functional. In outline: as §1
Assay [9] has as its system Staphylococcus aureus. Nature of the assay: Compound was evaluated for minimum inhibitory concentration in the presence of amoxicillin against Staphylococcus aureus A15033. The assay is classed as functional. In outline: (§2)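 Agar dilution MIC of a 1:1 (w/w) mixture of test compound with amoxicillin. Organisms were applied to medicated agar plates with a Steers replicator.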

For assay [10], the system named is Escherichia coli. Nature of the assay: Compound was evaluated for minimum inhibitory concentration in the presence of amoxicillin against Escherichia coli A20107. The assay is classed as functional. The method in brief:
as §2

The test system of assay [11] is Escherichia coli. Nature of the assay: Compound was evaluated for minimum inhibitory concentration in the presence of amoxicillin against Escherichia coli A20111. The class given is functional. The method in brief:
as §2

Assay [12] deals with Staphylococcus aureus. The assay can be described thus: Compound was evaluated for minimum inhibitory concentration in the presence of amoxicillin against Staphylococcus aureus A9606. The assay is classed as functional. The method in brief: as §2

Each structure is given as a SMILES string. In brackets after ≈: the same amount, converted by molar mass.

Chain of Metallo-beta-lactamase type 2 (Bacteroides fragilis) (P25910 whole entry): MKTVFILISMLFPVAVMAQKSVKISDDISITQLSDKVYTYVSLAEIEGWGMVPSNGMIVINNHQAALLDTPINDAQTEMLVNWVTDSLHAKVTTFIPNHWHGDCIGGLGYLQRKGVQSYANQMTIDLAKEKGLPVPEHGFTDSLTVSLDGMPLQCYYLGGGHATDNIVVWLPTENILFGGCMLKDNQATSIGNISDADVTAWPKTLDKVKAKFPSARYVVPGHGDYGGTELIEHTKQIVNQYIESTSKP
Chain of Beta-lactamase (Staphylococcus aureus) (P00807 whole entry): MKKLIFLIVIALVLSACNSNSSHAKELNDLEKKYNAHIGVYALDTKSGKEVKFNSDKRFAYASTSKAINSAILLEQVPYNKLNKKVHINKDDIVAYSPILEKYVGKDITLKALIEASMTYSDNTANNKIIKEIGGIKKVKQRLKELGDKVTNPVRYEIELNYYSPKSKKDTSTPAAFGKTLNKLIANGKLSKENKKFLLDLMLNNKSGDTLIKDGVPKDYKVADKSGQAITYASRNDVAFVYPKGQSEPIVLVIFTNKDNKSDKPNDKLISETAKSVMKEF
Chain of Carbapenem-hydrolyzing beta-lactamase KPC (Klebsiella pneumoniae) (Q9F663 whole entry): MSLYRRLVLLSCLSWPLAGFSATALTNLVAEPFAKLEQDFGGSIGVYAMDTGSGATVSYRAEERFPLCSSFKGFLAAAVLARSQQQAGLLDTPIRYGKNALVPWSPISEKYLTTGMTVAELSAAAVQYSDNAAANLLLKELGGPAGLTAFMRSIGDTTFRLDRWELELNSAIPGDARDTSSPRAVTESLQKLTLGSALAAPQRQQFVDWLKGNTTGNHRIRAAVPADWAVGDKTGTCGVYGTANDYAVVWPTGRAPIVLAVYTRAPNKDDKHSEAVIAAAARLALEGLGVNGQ

Regarding `CC1(C)[C@H](C(=O)O)N2C(=O)C[C@H]2S1(=O)=O`, the MPC in assay [1] came to 1.6 µg/mL.

As to `C[C@]1(CBr)[C@H](C(=O)O)N2C(=O)CC2S1(=O)=O` (stereo partly drawn), the MPC came to 12.5 µg/mL in assay [2], 3.1 µg/mL in [3] and 1.6 µg/mL in assay [4].

On to `C[C@]1(CCl)[C@H](C(=O)O)N2C(=O)CC2S1(=O)=O` (stereo partly drawn), for which the MPC in assay [2] was 12.5 µg/mL; in assay [3] it was 3.1 µg/mL; in [4], 3.1 µg/mL.

For `C[C@]1(CO)[C@H](C(=O)O)N2C(=O)CC2S1(=O)=O` (stereo partly drawn), the MPC in assay [2] was 100 µg/mL; in assay [3], more than 100 µg/mL; in [4], 6.2 µg/mL.

The term MIC denotes the lowest concentration found to suppress growth. As to `CC1(C)S[C@@H]2[C@H](NC(=O)[C@H](N)c3ccc(O)cc3)C(=O)N2[C@H]1C(=O)O` [AMOXICILLIN], the MIC was 32 µg/mL (≈ 87.6 µM) in the assay with Staphylococcus aureus [5], more than 125 µg/mL in the assay with Escherichia coli [6], more than 125 µg/mL in the assay with Escherichia coli [7] and 32 µg/mL (≈ 87.6 µM) with Staphylococcus aureus [8].

`O=C(O)[C@H]1/C(=C/CO)O[C@@H]2CC(=O)N21` [CLAVULANIC ACID] gave an MPC in [2] of 63 µg/mL. The MIC in the assay with Staphylococcus aureus [9] is 4 µg/mL; against Staphylococcus aureus [5] it was 32 µg/mL (≈ 161 µM); with Escherichia coli [10], 16 µg/mL; with Escherichia coli [11], 4 µg/mL; in the assay on Escherichia coli [6], 63 µg/mL (≈ 316 µM); in the assay on Escherichia coli [7] it was 63 µg/mL (≈ 316 µM). In addition, the minimum inhibitory concentration (MIC) was found to be 2 µg/mL with Staphylococcus aureus [12] and 63 µg/mL (≈ 316 µM) in the assay on Staphylococcus aureus [8].
